Values joined by “and” are separate entries in the source; they are usually repeats but may differ in a detail not shown here. Identical values can stand only once.
Tested on: U2OS
Experiment: Multiplex assay against U2OS
Format: toxicity, cell-based
Conditions: human
Outline: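 Per cents of healthy-nucleus cells form the tubulin, mitochondrial-mass and membrane-permeability phenotype values. Live cells were stained at seeding with Hoechst33342, BioTracker Green Microtubule Cytoskeleton Dye, MitoTracker Red and Annexin V Alexa Fluor 680. After compound addition they were imaged on a CQ1 microscope at 37°C and 5% CO2, and CellPathfinder machine-learning gating split them into Hoechst high-intensity objects or normal cells, normal cells into healthy, pyknosed or fragmented nuclei, and pyknosed cells into mitotic or apoptotic.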

[1] = 12 h, 1 µM, compound concentration 1 uM
[2] = 12 h, 10 µM, compound concentration 10 uM
[3] = 24 h, 1 µM, compound concentration 1 uM
[4] = 24 h, 10 µM, compound concentration 10 uM
[5] = 48 h, 1 µM, compound concentration 1 uM
[6] = 48 h, 10 µM, compound concentration 10 uM

SMILES: CN[C@@H](C)C(=O)N[C@H](C(=O)N1CCC[C@H]1C(=O)Nc1snnc1-c1ccccc1)C1CCCCC1 [GDC-0152]
- Population Apoptotic (%) [1]: 60% and 89%
- Population Fragmented Nuclei (%) [1]: 25% and 21%
- Population Healthy Nuclei (%) [1]: 61% and 60%
- Population Hoechst High Intensity Objects (%) [1]: 5% and 11%
- Population Membrane Permeable-Phenotype (%) [1]: 51% and 50%
- Population Mitochondria Different-Phenotype (%) [1]: 24% and 38%
- Population Normal (%) [1]: 94% and 88%
- Population Pyknosed Nuclei (%) [1]: 13% and 17%
- Population Tubulin-Different-Phenotype (%) [1]: 47% and 52%
- Total Cell Count [1]: 176 and 121
- Population Apoptotic (%) [2]: 72% and 70%
- Population Fragmented Nuclei (%) [2]: 39% and 18%
- Population Healthy Nuclei (%) [2]: 44% and 65%
- Population Hoechst High Intensity Objects (%) [2]: 4% and 5%
- Population Membrane Permeable-Phenotype (%) [2]: 65% and 73%
- Population Mitochondria Different-Phenotype (%) [2]: 61% and 70%
- Population Mitotic Cells (%) [2]: 27% and 29%
- Population Normal (%) [2]: 95% and 94%
- Population Pyknosed Nuclei (%) [2]: 16% and 15%
- Population Tubulin-Different-Phenotype (%) [2]: 76% and 91%
- Total Cell Count [2]: 208 and 114
- Population Apoptotic (%) [3]: 72% and 85%
- Population Fragmented Nuclei (%) [3]: 21% and 34%
- Population Healthy Nuclei (%) [3]: 55% and 44%
- Population Hoechst High Intensity Objects (%) [3]: 5% and 8%
- Population Membrane Permeable-Phenotype (%) [3]: 20% and 25%
- Population Mitochondria Different-Phenotype (%) [3]: 18% and 28%
- Population Mitotic Cells (%) [3]: 27% and 14%
- Population Normal (%) [3]: 94% and 91%
- Population Pyknosed Nuclei (%) [3]: 23% and 21%
- Population Tubulin-Different-Phenotype (%) [3]: 19% and 27%
- Total Cell Count [3]: 196 and 144
- Population Apoptotic (%) [4]: 68% and 92%
- Population Fragmented Nuclei (%) [4]: 36% and 20%
- Population Healthy Nuclei (%) [4]: 43% and 40%
- Population Hoechst High Intensity Objects (%) [4]: 3% and 10%
- Population Membrane Permeable-Phenotype (%) [4]: 53% and 59%
- Population Mitochondria Different-Phenotype (%) [4]: 59% and 65%
- Population Normal (%) [4]: 96% and 89%
- Population Pyknosed Nuclei (%) [4]: 20% and 38%
- Population Tubulin-Different-Phenotype (%) [4]: 59% and 81%
- Total Cell Count [4]: 220 and 121
- Population Apoptotic (%) [5]: 93% and 88%
- Population Fragmented Nuclei (%) [5]: 35%
- Population Healthy Nuclei (%) [5]: 32% and 30%
- Population Hoechst High Intensity Objects (%) [5]: 8%
- Population Membrane Permeable-Phenotype (%) [5]: 16% and 38%
- Population Mitochondria Different-Phenotype (%) [5]: 12% and 17%
- Population Mitotic Cells (%) [5]: 6% and 11%
- Population Normal (%) [5]: 91%
- Population Pyknosed Nuclei (%) [5]: 32% and 34%
- Population Tubulin-Different-Phenotype (%) [5]: 9% and 27%
- Total Cell Count [5]: 246 and 170
- Population Apoptotic (%) [6]: 100% and 98%
- Population Fragmented Nuclei (%) [6]: 47% and 45%
- Population Healthy Nuclei (%) [6]: 22% and 8%
- Population Hoechst High Intensity Objects (%) [6]: 11% and 14%
- Population Membrane Permeable-Phenotype (%) [6]: 39% and 80%
- Population Mitochondria Different-Phenotype (%) [6]: 39% and 50%
- Population Mitotic Cells (%) [6]: 0% and 1%
- Population Normal (%) [6]: 88% and 85%
- Population Pyknosed Nuclei (%) [6]: 29% and 45%
- Population Tubulin-Different-Phenotype (%) [6]: 43% and 80%
- Total Cell Count [6]: 246 and 138

SMILES: CSc1nc(NC2CCCC2)c([N+](=O)[O-])c(NC2CCCC2)n1 [GS-39783]
- Population Apoptotic (%) [1]: 82% and 80%
- Population Fragmented Nuclei (%) [1]: 25% and 18%
- Population Healthy Nuclei (%) [1]: 66% and 76%
- Population Hoechst High Intensity Objects (%) [1]: 2% and 3%
- Population Membrane Permeable-Phenotype (%) [1]: 4%
- Population Mitochondria Different-Phenotype (%) [1]: 3% and 0%
- Population Mitotic Cells (%) [1]: 17% and 20%
- Population Normal (%) [1]: 97% and 96%
- Population Pyknosed Nuclei (%) [1]: 8% and 5%
- Population Tubulin-Different-Phenotype (%) [1]: 1%
- Total Cell Count [1]: 209 and 96
- Population Apoptotic (%) [2]: 88% and 100%
- Population Fragmented Nuclei (%) [2]: 30% and 19%
- Population Healthy Nuclei (%) [2]: 63% and 75%
- Population Hoechst High Intensity Objects (%) [2]: 3% and 1%
- Population Membrane Permeable-Phenotype (%) [2]: 9%
- Population Mitochondria Different-Phenotype (%) [2]: 5% and 0%
- Population Mitotic Cells (%) [2]: 11% and 0%
- Population Normal (%) [2]: 96% and 98%
- Population Pyknosed Nuclei (%) [2]: 5% and 4%
- Population Tubulin-Different-Phenotype (%) [2]: 4% and 6%
- Total Cell Count [2]: 322 and 145
- Population Apoptotic (%) [3]: 87% and 84%
- Population Fragmented Nuclei (%) [3]: 22% and 20%
- Population Healthy Nuclei (%) [3]: 64% and 68%
- Population Hoechst High Intensity Objects (%) [3]: 2% and 1%
- Population Membrane Permeable-Phenotype (%) [3]: 2% and 1%
- Population Mitochondria Different-Phenotype (%) [3]: 1%
- Population Mitotic Cells (%) [3]: 12% and 15%
- Population Normal (%) [3]: 97% and 98%
- Population Pyknosed Nuclei (%) [3]: 12% and 11%
- Population Tubulin-Different-Phenotype (%) [3]: 1% and 0%
- Total Cell Count [3]: 269 and 119
- Population Apoptotic (%) [4]: 85% and 88%
- Population Fragmented Nuclei (%) [4]: 26% and 18%
- Population Healthy Nuclei (%) [4]: 66% and 75%
- Population Hoechst High Intensity Objects (%) [4]: 2% and 3%
- Population Membrane Permeable-Phenotype (%) [4]: 6% and 9%
- Population Mitochondria Different-Phenotype (%) [4]: 6% and 2%
- Population Mitotic Cells (%) [4]: 14% and 11%
- Population Normal (%) [4]: 97% and 96%
- Population Pyknosed Nuclei (%) [4]: 6% and 5%
- Population Tubulin-Different-Phenotype (%) [4]: 4% and 5%
- Total Cell Count [4]: 341 and 164
- Population Apoptotic (%) [5]: 88% and 92%
- Population Fragmented Nuclei (%) [5]: 18% and 21%
- Population Healthy Nuclei (%) [5]: 70% and 71%
- Population Hoechst High Intensity Objects (%) [5]: 1% and 0%
- Population Membrane Permeable-Phenotype (%) [5]: 3%
- Population Mitochondria Different-Phenotype (%) [5]: 1%
- Population Mitotic Cells (%) [5]: 11% and 7%
- Population Normal (%) [5]: 98% and 100%
- Population Pyknosed Nuclei (%) [5]: 11% and 7%
- Population Tubulin-Different-Phenotype (%) [5]: 1% and 3%
- Total Cell Count [5]: 382 and 185
- Population Apoptotic (%) [6]: 89% and 85%
- Population Fragmented Nuclei (%) [6]: 23% and 12%
- Population Healthy Nuclei (%) [6]: 67% and 81%
- Population Hoechst High Intensity Objects (%) [6]: 2% and 0%
- Population Membrane Permeable-Phenotype (%) [6]: 5% and 4%
- Population Mitochondria Different-Phenotype (%) [6]: 1% and 3%
- Population Mitotic Cells (%) [6]: 10% and 14%
- Population Normal (%) [6]: 97% and 99%
- Population Pyknosed Nuclei (%) [6]: 8% and 6%
- Population Tubulin-Different-Phenotype (%) [6]: 2% and 3%
- Total Cell Count [6]: 462 and 231
